High-throughput results (PubChem BioAssay)
PfM18AAP inh: PfM18AAP inhibitors, malaria aminopeptidase, primary screen, biochemical, QFRET, recombinant enzyme. H-Glu-NHMec fluorogenic cleavage. inhibition, % at 7.35 µM. actives 1.2% (n = 290,000);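 active = inhibition above the campaign mean inhibition over all tested compounds plus 3 SD, cut at about 28% in these data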;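 also: 0% = plate median of test compound wells and 100% = 2 mM ZnCl2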
FXN GAA850 act: FXN promoter activators, primary screen, cell-based, luciferase luminescence, HEK293 lucGAA850. actives 0.56% (n = 360,000). HEK293 lucGAA850 FXN promoter luciferase reporter, 24 h; percent of 10 µM SAHA response. activation, % at 6 µM;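 active = activation above the average of all compounds screened plus 3 SD, cutoff fixed separately per campaign, cut at about 7.5% in these data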;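 also: 0% = DMSO wells and 100% = 10 µM SAHA wells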
SENP1 inh: human SENP1 catalytic domain inhibitors, primary screen, biochemical, FRET, uHTS. Sentrin-specific protease 1 (Homo sapiens), Q9P0U3. recombinant SENP1 catalytic domain, CyPet-SUMO1-YPet FRET cleavage. inhibition, % at 10 µM. actives 0.21% (n = 360,000);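 active = inhibition at least 30% at 10 µM, raw YFP signal under a set limit, fluorescence ratio 0.5 to 1.5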;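 also: 0% = enzyme with DMSO and 100% = no enzyme wells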
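System: Recombinant human SENP1 catalytic domain, His6-tagged | Incubation: Enzyme reaction for 50 min at room temperature, dark | Medium: Tris pH 8 with BME, BSA, NP40 and catalase | Also added: 25 nM SUMO1 FRET substrate | Compound: 10 µM single point, 0.5% DMSO | Measured by: FRET fluorescence in CFP and YFP emission channels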
CTSL1 counter: Fasciola hepatica cathepsin L1 inhibitors, primary screen, counter-screen for PFM18AAP inhibitor project, biochemical, QFRET, fluorogenic peptide substrate; inhibition, % at 5.96 µM; actives 0.49% (n = 300,000); recombinant F. hepatica cathepsin L1, Z-Leu-Arg-MCA fluorescence;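 active = inhibition above the mean of all tested compounds plus 3 SD, set per screening campaign, cut at about 17% in these data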;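 also: 0% = plate median of test compound wells and 100% = 1 µM Z-Phe-Ala-diazomethylketone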
AHR activator: AHR activators, primary screen, cell-based, luminescence, luciferase reporter, human. actives 2.5% (n = 320,000). AHR-responsive luciferase reporter cells. activation, % at 5 µM. Aryl hydrocarbon receptor (Homo sapiens), P35869; in the data active = activation above about 47%;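 also: 0% = vehicle wells and 100% = reference agonist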
Target sequence (P35869 whole entry, looked up): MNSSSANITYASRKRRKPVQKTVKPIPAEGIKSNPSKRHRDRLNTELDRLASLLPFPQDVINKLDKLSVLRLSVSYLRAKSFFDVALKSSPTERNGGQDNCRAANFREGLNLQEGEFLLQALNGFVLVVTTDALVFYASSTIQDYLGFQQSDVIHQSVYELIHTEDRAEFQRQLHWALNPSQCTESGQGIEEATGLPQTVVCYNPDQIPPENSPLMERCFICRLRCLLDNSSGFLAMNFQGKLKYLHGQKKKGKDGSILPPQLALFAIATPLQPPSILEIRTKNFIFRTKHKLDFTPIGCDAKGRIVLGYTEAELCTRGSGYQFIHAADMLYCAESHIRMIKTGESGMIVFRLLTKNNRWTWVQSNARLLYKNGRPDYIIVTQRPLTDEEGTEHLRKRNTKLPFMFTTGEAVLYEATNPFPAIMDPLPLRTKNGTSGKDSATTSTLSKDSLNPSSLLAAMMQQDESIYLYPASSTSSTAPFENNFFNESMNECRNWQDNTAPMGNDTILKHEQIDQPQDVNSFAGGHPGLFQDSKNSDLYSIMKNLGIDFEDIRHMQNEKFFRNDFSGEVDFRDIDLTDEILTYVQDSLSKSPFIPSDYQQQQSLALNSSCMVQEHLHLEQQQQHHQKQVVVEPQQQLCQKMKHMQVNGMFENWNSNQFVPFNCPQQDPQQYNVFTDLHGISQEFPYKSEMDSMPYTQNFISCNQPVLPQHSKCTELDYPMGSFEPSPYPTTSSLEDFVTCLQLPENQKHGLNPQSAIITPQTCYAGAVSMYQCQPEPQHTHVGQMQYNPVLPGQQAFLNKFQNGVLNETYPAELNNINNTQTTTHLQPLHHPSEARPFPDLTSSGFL
HDAC3 inhib: HDAC3 deacetylase inhibitors, primary screen, biochemical, fluorescence, cell-free homogeneous. Histone deacetylase 3 (Homo sapiens), O15379. recombinant HDAC3, fluorogenic peptide/trypsin coupled. inhibition, % at 8.3 µM. actives 0.15% (n = 320,000). AID 2718, 2010; in the data active = inhibition above about 26%, passing the limit was not always enough
Starred values were filed as active, the others as inactive; . = no result shown. Hits are enriched below; roughly 4.2% of the tested compounds scored in any of these assays.

SMILES	PfM18AAP inh	FXN GAA850 act	SENP1 inh	CTSL1 counter	AHR activator	HDAC3 inhib
O=C(CSc1ncn[nH]1)NCc1ccc(Cl)cc1	27	1	1	2	2	-3
CNC(=S)N/N=C/c1c(C)c(C(=O)c2ccc(F)cc2)n2ccccc12	3	-1	-32	0	23	-9
COc1ccccc1-c1noc(-c2ccccc2C(=O)NCc2ccco2)n1	2	0	-1	-5	50*	3
CCCCNC(=O)c1nc(C2CCN(S(=O)(=O)c3ccc(Cl)cc3)CC2)oc1-c1ccccc1	.	.	3	.	.	.
Cc1ccc(CN2CCN(/N=C/c3ccccc3)CC2)cc1	1	3	3	0	0	4
Cc1ccccc1NCC(=O)N/N=C/c1c[nH]c2ccccc12	-1	1	2	1	62*	9
C(=N\N1CCN(Cc2ccccc2)CC1)/c1ccc(-c2ccccc2)cc1	-3	2	0	17*	-4	0
Cc1onc(C(=O)Nc2sc3c(c2C#N)CCCC3)c1[N+](=O)[O-]	26	2	3	23*	18	3
CC(=O)c1nc2ccccc2n1CCc1ccccc1	2	2	-5	1	55*	8
O=c1cc2oc3cc(O)c(O)cc3c(-c3ccccc3O)c-2cc1O	44*	-1	27	.	.	.
Nc1nnc(-c2cc3ccccc3oc2=O)s1	2	3	-16	2	20	-8
CCCNC(=O)C(Sc1ccccc1)c1ccccc1 (centres undefined)	-1	0	2	36*	0	-2
COC(=O)C1CCCN1S(=O)(=O)c1ccc([N+](=O)[O-])cc1 (centres undefined)	0	-1	-1	53*	1	-2
Cc1cccc(NC(=O)c2cnc3n(c2=O)CCS3)c1	2	7	3	-1	5	6
CCCNC(=O)Cn1c(=O)/c(=C\c2ccc(-c3cccc([N+](=O)[O-])c3)o2)s/c1=C\C(=O)C(C)(C)C	-7	1	-25	18*	7	2
CCOC(=O)C1(C)CCN1C(=O)c1ccc2c(c1)CCO2 (centres undefined)	.	1	2	.	.	.
Fc1ccccc1Nc1nc(-c2ccncc2)nc2ccccc12	5	2	1	3	56*	5
CC1=CC(=O)c2c(O)ccc(O)c2C1=O	35*	.	.	18*	2	3
COc1ccc(S(=O)(=O)Oc2ccc(C(=S)N3CCOCC3)cc2OC)cc1	2	1	1	1	-1	2
N#C/C(=C\c1cccc2ccccc12)c1nn(-c2ccccc2)c(N)c1C#N	3	.	.	2	56*	8
COc1cc2c(C)nc3onc(-c4ccccc4)c3c2cc1OC	-4	2	-5	3	71*	1
Cc1cc(C(=O)Nn2cnnc2)cs1	26	0	1	1	1	3
Cc1ccc(NC(=O)c2cc(=O)[nH]c3ccccc23)cc1	6	3	2	1	76*	3
COc1cccc(/C=N/NC(N)=S)c1OCc1ccccc1Cl	-1	-1	1	7	50*	-2
CCCCN(C(=O)COC(=O)C1(c2ccccc2)CC1)c1c(N)n(CCC)c(=O)[nH]c1=O	.	0	-2	.	.	.
Oc1cccc(Nc2ccccc2)c1	.	1	1	.	0	-10
CN(Cc1ccccc1)C(=O)CN1CCN(S(=O)(=O)c2ccccc2F)CC1	.	1	1	.	.	.
COc1ccc(N2C(=O)c3ccccc3NC(=O)C2C(=O)Nc2ccc(N3CCOCC3)cc2)cc1 (centres undefined)	.	.	-10	.	.	.
CC(C)(C)C1=CC(=O)C(=O)C(C(C)(C)C)=C1	-9	11*	-1	6	-2	-1
